Blank lines part the entries; values can stand above or below the compound they belong to. Active and inactive are the calls of the source. The rule behind the calls is not given here.
Tests used:
CCRF S-180 = assay: Anticancer activity against […] cells xenografted in BALB/c nude mouse assessed as reduction in tumor weight at 1 mg/kg, ip measured after 21 days relative to vehicle control; format: functional; set-up: scale not given: the % may be the effect or the level left
Outline: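 Male mice, 4 weeks old, given s.c. flank S180 mouse sarcoma cells (3 x 10^6). From day 2, 10 mice per group received saline vehicle, oral drug at 5 mg/kg, or i.p. drug at 1 mg/kg, each dissolved in saline. Therapy ran 21 days; tumor weight and body weight were recorded.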

Mus musculus [1] = assay: Toxicity in BALB/c nude mouse xenografted with […] S180 cells assessed as body weight loss at 1 mg/kg, ip after 13 days relative to vehicle control; format: organism-based; conditions: in vivo, 312 h
Mus musculus [2] = assay: Toxicity in BALB/c nude mouse xenografted with […] S180 cells assessed as reduction in liver size at 1 mg/kg, ip after 21 days; format: organism-based; conditions: in vivo, 504 h
Mus musculus [3] = assay: Toxicity in BALB/c nude mouse xenografted with […] S180 cells assessed as reduction in spleen size at 1 mg/kg, ip after 21 days; format: organism-based; conditions: in vivo, 504 h
Mus musculus [4] = assay: Toxicity in BALB/c nude mouse xenografted with […] S180 cells assessed as reduction in kidney size at 1 mg/kg, ip after 21 days; format: organism-based; conditions: in vivo, 504 h
Mus musculus [5] = assay: Toxicity in BALB/c nude mouse xenografted with human MDA-MB-231 cells assessed as reduction in body weight at 40 mg/kg, po administered for 32 days; format: organism-based; conditions: in vivo, 768 h
Outline: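 MDA-MB-231 cells (5 x 10^6) were implanted s.c. in the flank of 6-week-old female athymic BALB/c nude mice. Oral dosing started at a tumor volume of about 100 mm3, with 8 mice per group and a saline vehicle control. […] Body weight was tracked over the 32-day treatment.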

[6] = Terminal half life in Sprague-Dawley rat plasma at 1 mg/kg, iv measured after 24 hrs by UPLC analysis; format: ADME, organism-based; conditions: read-out: beta t1/2 (converted)
Outline: (§1)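 Rats dosed i.v. or p.o. Plasma concentrations followed from 2 min to 24 h after dosing. The bioanalytical method was validated to FDA guidelines for selectivity, linearity, LLOQ, accuracy, precision, recovery, matrix effect and stability.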

[7] = Tmax in Sprague-Dawley rat plasma at 1 mg/kg, iv measured after 24 hrs by UPLC analysis; format: ADME, organism-based; outline: as §1
[8] = Cmax in Sprague-Dawley rat plasma at 1 mg/kg, iv measured after 24 hrs by UPLC analysis; format: ADME, organism-based; set-up: dose 1 mg/kg, route intravenous
Outline: (§2)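 Rat plasma sampled from 2 min to 24 h after a single i.v. (1 mg/kg) or p.o. (10 mg/kg) dose. Parameters were derived from the concentration-time profiles. The bioanalytical method was validated to FDA guidelines for selectivity, linearity, LLOQ, accuracy, precision, recovery, matrix effect and stability.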

[9] = Initial plasma concentration in Sprague-Dawley rat at 1 mg/kg, iv measured after 24 hrs by UPLC analysis; format: ADME, organism-based; outline: as §2
[10] = AUC (0 to t) in Sprague-Dawley rat plasma at 1 mg/kg, iv measured after 24 hrs by UPLC analysis; format: ADME, organism-based; set-up: dose 1 mg/kg, time < 24 hr, route intravenous; outline: as §2
[11] = AUC (0 to infinity) in Sprague-Dawley rat plasma at 1 mg/kg, iv measured after 24 hrs by UPLC analysis; format: ADME, organism-based; set-up: dose 1 mg/kg, time infinity, route intravenous; outline: as §2
[12] = Apparent volume of distribution in Sprague-Dawley rat plasma at 1 mg/kg, iv measured after 24 hrs by UPLC analysis; format: ADME, organism-based; conditions: read-out: Vz; outline: as §2
Rattus norvegicus [13] = assay: AUMC (0 to t) in Sprague-Dawley rat plasma at 1 mg/kg, iv measured after 24 hrs by UPLC analysis; format: ADME, organism-based; conditions: in vivo; outline: as §2
Rattus norvegicus [14] = assay: AUMC (0 to infinity) in Sprague-Dawley rat plasma at 1 mg/kg, iv measured after 24 hrs by UPLC analysis; format: ADME, organism-based; conditions: in vivo; outline: as §2
[15] = MRT (0 to t) in Sprague-Dawley rat plasma at 1 mg/kg, iv measured after 24 hrs by UPLC analysis; format: ADME, organism-based; outline: as §2
[16] = MRT (0 to infinity) in Sprague-Dawley rat plasma at 1 mg/kg, iv measured after 24 hrs by UPLC analysis; format: ADME, organism-based; outline: as §2
[17] = Oral bioavailability in Sprague-Dawley rat at 10 mg/kg measured after 24 hrs by UPLC analysis; format: ADME, organism-based; conditions: in vivo
[18] = Terminal half life in Sprague-Dawley rat plasma at 10 mg/kg, po measured after 24 hrs by UPLC analysis; format: ADME, organism-based; conditions: read-out: beta t1/2 (converted); outline: as §1
[19] = Tmax in Sprague-Dawley rat plasma at 10 mg/kg, po measured after 24 hrs by UPLC analysis; format: ADME, organism-based; outline: as §1
[20] = Cmax in Sprague-Dawley rat plasma at 10 mg/kg, po measured after 24 hrs by UPLC analysis; format: ADME, organism-based; set-up: dose 10 mg/kg, route oral; outline: as §2
[21] = AUC (0 to t) in Sprague-Dawley rat plasma at 10 mg/kg, po measured after 24 hrs by UPLC analysis; format: ADME, organism-based; set-up: time < 24 hr, dose 10 mg/kg, route oral; outline: as §2
[22] = AUC (0 to infinity) in Sprague-Dawley rat plasma at 10 mg/kg, po measured after 24 hrs by UPLC analysis; format: ADME, organism-based; set-up: dose 10 mg/kg, route oral, time infinity; outline: as §2
Rattus norvegicus [23] = assay: Apparent volume of distribution in Sprague-Dawley rat plasma at 10 mg/kg, po measured after 24 hrs by UPLC analysis; format: ADME, organism-based; conditions: in vivo; outline: as §2
Rattus norvegicus [24] = assay: AUMC (0 to t) in Sprague-Dawley rat plasma at 10 mg/kg, po measured after 24 hrs by UPLC analysis; format: ADME, organism-based; conditions: in vivo; outline: as §2
Rattus norvegicus [25] = assay: AUMC (0 to infinity) in Sprague-Dawley rat plasma at 10 mg/kg, po measured after 24 hrs by UPLC analysis; format: ADME, organism-based; conditions: in vivo; outline: as §2
[26] = MRT (0 to t) in Sprague-Dawley rat plasma at 10 mg/kg, po measured after 24 hrs by UPLC analysis; format: ADME, organism-based; outline: as §2
[27] = MRT (0 to infinity) in Sprague-Dawley rat plasma at 10 mg/kg, po measured after 24 hrs by UPLC analysis; format: ADME, organism-based; outline: as §2
MDA-MB-231 [28] = assay: Anticancer activity against human MDA-MB-231 cells xenografted in BALB/c nude mouse assessed as reduction in tumor volume at 40 mg/kg, po qd; format: functional, organism-based
Outline: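 Female athymic BALB/c nude mice, 6 weeks old, bearing s.c. flank MDA-MB-231 xenografts (5 x 10^6 cells). Dosing began at about 100 mm3 tumor volume; 8 mice per group, one tumor each. Drug was given orally in saline, with a saline vehicle control, for 32 days. Caliper L and W measured every other day; volume = 0.5236×L×W².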

Mus musculus [29] = assay: Toxicity in BALB/c nude mouse xenografted with human MDA-MB-231 cells assessed as heart damage at 40 mg/kg, po qd administered for 32 days by H&E staining based light microscopy; format: organism-based; conditions: in vivo, 768 h
Outline: (§3)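 6-week-old female athymic SPF BALB/c nude mice received 5 x 10^6 MDA-MB-231 cells s.c. in the flank. Oral treatment began once tumors reached about 100 mm3, with 8 mice per group and a saline vehicle control. […] Treatment lasted 32 days. Heart, liver, spleen, lung and kidney were fixed 48 h in 10% neutral-buffered formaldehyde, paraffin-embedded, cut at 5 µm, H&E-stained and examined by light microscopy.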

Mus musculus [30] = assay: Toxicity in BALB/c nude mouse xenografted with human MDA-MB-231 cells assessed as liver damage at 40 mg/kg, po qd administered for 32 days by H&E staining based light microscopy; format: organism-based; conditions: in vivo, 768 h; outline: as §3
Mus musculus [31] = assay: Toxicity in BALB/c nude mouse xenografted with human MDA-MB-231 cells assessed as spleen damage at 40 mg/kg, po qd administered for 32 days by H&E staining based light microscopy; format: organism-based; conditions: in vivo, 768 h; outline: as §3
Mus musculus [32] = assay: Toxicity in BALB/c nude mouse xenografted with human MDA-MB-231 cells assessed as lung damage at 40 mg/kg, po qd administered for 32 days by H&E staining based light microscopy; format: organism-based; conditions: in vivo, 768 h; outline: as §3
Mus musculus [33] = assay: Toxicity in BALB/c nude mouse xenografted with human MDA-MB-231 cells assessed as kidney damage at 40 mg/kg, po qd administered for 32 days by H&E staining based light microscopy; format: organism-based; conditions: in vivo, 768 h; outline: as §3
MDA-MB-231 [34] = assay: Antiproliferative activity against human MDA-MB-231 cells after 24 hrs by MTT assay; format: functional, cell-based; conditions: MDA-MB-231, 24 h
Outline: (§4)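 Cells were seeded at 3000 per well and incubated 24 h at 37 °C. Compounds were added in triplicate with 10% FBS: 0.1-10 or 0.1-20 µM for cancer lines, 3.125-400 µM for MCF-10A. Viability was read by MTT absorbance at 595 nm, with IC50 fitted from the curves. DMSO stocks were 20 mM.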

[35] = Antiproliferative activity against human UW426 cells after 24 hrs by MTT assay; format: functional, cell-based; conditions: UW426, 24 h; outline: as §4
[36] = Antiproliferative activity against human UW288-1 cells after 24 hrs by MTT assay; format: functional, cell-based; conditions: UW288-1, 24 h; outline: as §4
[37] = Antiproliferative activity against human BkPC-3 cells after 24 hrs by MTT assay; format: functional, cell-based; conditions: BkPC-3, 24 h; outline: as §4
U2OS = assay: Antiproliferative activity against human U2OS cells after 24 hrs by MTT assay; format: functional, cell-based; outline: as §4
[38] = molecular target: Epidermal growth factor receptor (Homo sapiens) (UniProt P00533); assay: Inhibition of EGFR in human MDA-MB-231 cells assessed as reduction in p-Akt level at 2.5 to 5 uM after 12 hrs by immunoblot analysis; format: cell-based
Outline: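 MDA-MB-231 cells at 60–80% confluence were treated 12 h with 10% FBS at 2.5-10 µM or 2.5-5 µM, against a DMSO control. Whole-cell lysates were immunoblotted, with bands quantified as percent of control.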

Epidermal growth factor receptor (Homo sapiens), sequence (P00533 whole entry): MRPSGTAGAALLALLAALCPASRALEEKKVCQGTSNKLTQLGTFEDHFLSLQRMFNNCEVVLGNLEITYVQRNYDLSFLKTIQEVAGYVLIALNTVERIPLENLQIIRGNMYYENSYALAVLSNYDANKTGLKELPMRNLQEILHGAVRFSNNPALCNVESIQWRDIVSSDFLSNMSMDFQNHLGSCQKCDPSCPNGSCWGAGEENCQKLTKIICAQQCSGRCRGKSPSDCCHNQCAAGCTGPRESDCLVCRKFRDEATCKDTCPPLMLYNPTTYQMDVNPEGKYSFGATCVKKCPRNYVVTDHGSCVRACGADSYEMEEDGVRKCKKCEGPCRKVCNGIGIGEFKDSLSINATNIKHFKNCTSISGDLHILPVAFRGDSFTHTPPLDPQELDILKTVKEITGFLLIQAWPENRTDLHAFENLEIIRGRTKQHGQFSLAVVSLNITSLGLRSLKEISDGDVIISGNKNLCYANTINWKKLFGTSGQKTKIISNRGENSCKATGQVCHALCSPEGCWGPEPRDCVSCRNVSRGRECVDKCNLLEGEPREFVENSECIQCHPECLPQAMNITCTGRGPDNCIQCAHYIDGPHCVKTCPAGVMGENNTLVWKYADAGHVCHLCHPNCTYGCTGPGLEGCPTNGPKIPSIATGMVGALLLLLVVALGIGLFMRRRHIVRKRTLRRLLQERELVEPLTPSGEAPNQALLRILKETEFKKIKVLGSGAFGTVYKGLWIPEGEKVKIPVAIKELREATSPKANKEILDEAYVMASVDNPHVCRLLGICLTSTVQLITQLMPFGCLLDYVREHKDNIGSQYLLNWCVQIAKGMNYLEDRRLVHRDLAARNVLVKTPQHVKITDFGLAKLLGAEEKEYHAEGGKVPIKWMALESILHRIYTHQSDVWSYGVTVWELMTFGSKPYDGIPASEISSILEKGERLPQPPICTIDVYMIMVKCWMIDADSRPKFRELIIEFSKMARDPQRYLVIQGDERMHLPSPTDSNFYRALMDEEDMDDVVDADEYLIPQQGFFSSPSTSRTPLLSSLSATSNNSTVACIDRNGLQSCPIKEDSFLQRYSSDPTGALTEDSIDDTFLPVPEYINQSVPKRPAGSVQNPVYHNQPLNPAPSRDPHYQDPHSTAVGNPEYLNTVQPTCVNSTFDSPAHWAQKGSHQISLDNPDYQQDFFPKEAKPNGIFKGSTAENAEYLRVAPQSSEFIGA

Structure (SMILES): COc1cccc2c1C(=O)c1c(O)c3c(c(O)c1C2=O)C[C@@](O)(C(=O)CO)C[C@@H]3O[C@H]1C[C@H](N)[C@H](O)[C@H](C)O1 [DOXORUBICIN]
Activity (CCRF S-180): 52.23%
Activity (Mus musculus [1]): 21.01%
Activity (Mus musculus [2]): Toxic
Activity (Mus musculus [3]): Toxic
Activity (Mus musculus [4]): Toxic

half-life [6]: 2.39 h
Tmax [7]: 1.98 min
Cmax [8]: 621 ng/mL
C0 at 24 h [9]: 715 ng/mL
AUC(0-t) at 24 h [10]: 491 ng·h/mL
AUC(0-inf) [11]: 501 ng·h/mL
Vd [12]: 6.68 L/kg
AUMCt (Rattus norvegicus [13]): 1098 hr2.ng/ml
AUMC (Rattus norvegicus [14]): 1261.5 hr2.ng/ml
MRT last at 24 h [15]: 2.12 h
MRT inf [16]: 2.4 h
bioavailability [17]: 47.4%
half-life [18]: 2.17 h
Tmax [19]: 1 h
Cmax [20]: 1200 ng/mL
AUC(0-t) at 24 h [21]: 2360 ng·h/mL
AUC(0-inf) [22]: 2370 ng·h/mL
Vz (Rattus norvegicus [23]): 13.2387 L/kg
AUMCt (Rattus norvegicus [24]): 5649.7 hr2.ng/ml
AUMC (Rattus norvegicus [25]): 5903.9 hr2.ng/ml
MRT last at 24 h [26]: 2.4 h
MRT inf [27]: 2.49 h
Structure (SMILES): COc1cc2ncnc(Nc3ccc(F)c(Cl)c3)c2cc1OCCCN1CCOCC1 [GEFITINIB]
Activity (Mus musculus [5]): Non-Toxic
Activity (MDA-MB-231 [28]): Active
Activity (Mus musculus [29]): Non-Toxic
Activity (Mus musculus [30]): Non-Toxic
Activity (Mus musculus [31]): Non-Toxic
Activity (Mus musculus [32]): Non-Toxic
Activity (Mus musculus [33]): Non-Toxic

IC50 (MDA-MB-231 [34]): 6.8 µM
IC50 (U2OS): 8.3 µM
inhibition [38]: Active
Structure (SMILES): CN(CC(=O)N(Cc1ccc(C2CCCCC2)cc1)c1ccc(C(=O)O)c(O)c1)S(=O)(=O)c1c(F)c(F)c(F)c(F)c1F
IC50 [35]: 10.2 µM
IC50 [36]: 9.8 µM
IC50 [37]: 6.9 µM

Source: ChEMBL document CHEMBL4007452, “Discovery of an Orally Selective Inhibitor of Signal Transducer and Activator of Transcription 3 Using Advanced Multiple Ligand Simultaneous Docking” (J Med Chem, 2017)
